This passage reports IC50 results from ChEMBL document CHEMBL1687894, “Design, synthesis and evaluation of 3-methylene-substituted indolinones as antimalarials” (Eur J Med Chem, 2011).

The target in one experiment is T1, Falcipain 2 (Plasmodium falciparum, UniProt Q9N6S8).
T1 sequence (Q9N6S8 whole entry): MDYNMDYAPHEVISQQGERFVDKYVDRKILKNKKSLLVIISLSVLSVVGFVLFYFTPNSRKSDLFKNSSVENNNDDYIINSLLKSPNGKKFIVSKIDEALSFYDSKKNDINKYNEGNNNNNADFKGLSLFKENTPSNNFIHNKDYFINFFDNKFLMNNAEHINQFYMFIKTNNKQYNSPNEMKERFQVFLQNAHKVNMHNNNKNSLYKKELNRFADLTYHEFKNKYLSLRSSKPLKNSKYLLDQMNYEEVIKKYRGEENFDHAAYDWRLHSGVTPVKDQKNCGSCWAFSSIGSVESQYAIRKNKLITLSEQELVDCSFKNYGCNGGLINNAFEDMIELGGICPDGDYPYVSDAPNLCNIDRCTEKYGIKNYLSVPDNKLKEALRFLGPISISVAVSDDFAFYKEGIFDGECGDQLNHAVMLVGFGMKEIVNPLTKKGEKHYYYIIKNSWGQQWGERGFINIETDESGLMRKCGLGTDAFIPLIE
Description: Inhibition of Plasmodium falciparum falcipain 2 incubated with compound for 10 mins before addition of 25 uM Z-Leu-Arg-AMC substrate by fluorescence spectrophotometry. Summed up:
(§1)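 Run at 25 °C in 100 mM sodium acetate pH 6.0 with 5 mM DTT and 0.75% DMSO. Enzyme was preincubated 10 min with compound diluted from DMSO, then Z-Leu-Arg-AMC was added and fluorescence was read immediately. Eight inhibitor concentrations were made by fivefold serial dilution. IC50 was fitted to percent inhibition versus a no-inhibitor control against log concentration.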

The next experiment concerns Plasmodium falciparum. Nature of the experiment: Antiplasmodial activity against chloroquine-resistant Plasmodium falciparum W2 infected in human red blood cells assessed as inhibition of ring-stage parasite growth after 48 hrs by flow cytometry. The format is functional, organism-based. The conditions noted are these: W2, 48 h.
The target of experiment [1] is T2, Cysteine protease falcipain-3 (Plasmodium falciparum, UniProt Q9NAW4).
T2 sequence (Q9NAW4 whole entry): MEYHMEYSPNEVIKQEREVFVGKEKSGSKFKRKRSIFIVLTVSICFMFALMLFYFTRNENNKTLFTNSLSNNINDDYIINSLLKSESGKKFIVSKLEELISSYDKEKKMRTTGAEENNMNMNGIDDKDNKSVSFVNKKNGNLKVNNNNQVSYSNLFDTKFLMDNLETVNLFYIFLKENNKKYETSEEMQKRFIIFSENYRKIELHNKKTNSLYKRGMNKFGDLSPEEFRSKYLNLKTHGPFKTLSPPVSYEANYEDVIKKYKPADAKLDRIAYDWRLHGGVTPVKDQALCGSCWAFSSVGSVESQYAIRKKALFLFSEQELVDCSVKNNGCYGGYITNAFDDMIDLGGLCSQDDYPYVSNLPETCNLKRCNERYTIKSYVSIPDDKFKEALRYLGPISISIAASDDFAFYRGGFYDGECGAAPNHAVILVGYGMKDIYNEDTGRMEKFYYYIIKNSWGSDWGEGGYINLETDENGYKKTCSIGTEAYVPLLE
Nature of the experiment: Inhibition of Plasmodium falciparum falcipain 3 incubated with compound for 10 mins before addition of 25 uM Z-Leu-Arg-AMC substrate by fluorescence spectrophotometry. Summed up: as §1

On to `CCOC(=O)CNC=C1C(=O)Nc2ccccc21`, for which the 50% inhibitory concentration (IC50) is greater than 50 µM on Falcipain 2 and 10.8 µM in the experiment on Plasmodium falciparum.
On the same counts, the results for `CN(C)C=C1C(=O)Nc2cc(Cl)ccc21` are greater than 50 µM and greater than 50 µM.
As to `O=C1Nc2c(Cl)cccc2C1=CNCCNc1ccnc2cc(Cl)ccc12`, the IC50 with Plasmodium falciparum was 0.14 µM.
In the case of `O=C1Nc2ccc(Cl)cc2C1=CNCCCNc1ccnc2cc(Cl)ccc12`, the IC50 is greater than 50 µM on Falcipain 2 and 0.2 µM in the experiment with Plasmodium falciparum.
In the same order, the values of `CN(C)C=C1C(=O)Nc2c(Cl)cccc21` are greater than 50 µM and greater than 50 µM.
In the same order, the values of `O=C1Nc2ccccc2C1=CSCc1ccccc1` are greater than 50 µM and greater than 10 µM.
As for `CC(C)CCNC(=O)[C@H](CC(C)C)NC=C1C(=O)N(C)c2ccccc21`, the IC50 on Falcipain 2 was greater than 50 µM; in experiment [1], greater than 50 µM; in the experiment on Plasmodium falciparum, 23.5 µM.
As for `CN(C)C=C1C(=O)Nc2ccccc21`, the concentration for half-maximal inhibition (IC50) at Falcipain 2 and in the experiment on Plasmodium falciparum was greater than 50 µM each time.
With `O=C1Nc2cc(Cl)ccc2C1=CNCCCNc1ccnc2cc(Cl)ccc12`, the IC50 at Falcipain 2 is greater than 50 µM; in the experiment on Plasmodium falciparum it was 0.18 µM.
On to `CC(C)CCNC(=O)[C@H](CC(C)C)NC=C1C(=O)Nc2cc(Cl)ccc21`, for which the IC50 was 48.5 µM at Falcipain 2, greater than 50 µM in experiment [1] and 15.9 µM in the experiment on Plasmodium falciparum.
In the same order, the values of `CC(C)CCNC(=O)[C@H](CCc1ccccc1)NC=C1C(=O)Nc2c(Cl)cccc21` are 44 µM, greater than 50 µM and 13.4 µM.
As to `CC(C)CCNC(=O)[C@H](CC(C)C)NC=C1C(=O)Nc2c(Cl)cccc21`, the IC50 at Falcipain 2 is 42.1 µM; in experiment [1], greater than 50 µM; with Plasmodium falciparum, 15.7 µM.
In the case of `CC(C)C[C@H](NC(=O)[C@H]1O[C@@H]1C(=O)O)C(=O)NCCCCN=C(N)N` [E-64], the concentration for half-maximal inhibition (IC50) stood at 0.112 µM at Falcipain 2 and 0.481 µM in experiment [1].
In the case of `CN(C)C=C1C(=O)N(C)c2ccccc21`, the concentration for half-maximal inhibition (IC50) on Falcipain 2 and in the experiment with Plasmodium falciparum was greater than 50 µM in each case.
Take `CC(C)CCNC(=O)[C@H](CC(C)C)NC=C1C(=O)Nc2ccccc21`: the IC50 is greater than 50 µM at Falcipain 2, greater than 50 µM in experiment [1] and 30.7 µM in the experiment with Plasmodium falciparum.
As for `O=C1Nc2ccccc2C1=CNc1ccccc1`, the half-maximal inhibitory concentration (IC50) was greater than 50 µM at Falcipain 2 and greater than 10 µM with Plasmodium falciparum.
`CC(C)CCNC(=O)[C@H](CCc1ccccc1)NC=C1C(=O)Nc2ccccc21`: the figures for the IC50 (at Falcipain 2; in experiment [1]; in the experiment with Plasmodium falciparum) were 49.9 µM, greater than 50 µM and 18.6 µM, respectively.
On the same counts, the results for `CC(C)CCNC(=O)CNC=C1C(=O)Nc2ccccc21` are greater than 50 µM, greater than 50 µM and 26.7 µM.
On to `CN1C(=O)C(=CNCCCNc2ccnc3cc(Cl)ccc23)c2ccccc21`, for which the IC50 is greater than 50 µM on Falcipain 2 and 0.29 µM with Plasmodium falciparum.
In the same order, the values of `CN(C)C=C1C(=O)Nc2ccc(Cl)cc21` are greater than 50 µM and greater than 50 µM.
In the same order, the values of `O=C1Nc2c(Cl)cccc2C1=CNCCCNc1ccnc2cc(Cl)ccc12` are greater than 50 µM and 0.17 µM.
On the same counts, the results for `CCOC(=O)[C@H](Cc1ccccc1)NC=C1C(=O)Nc2ccccc21` are greater than 50 µM and greater than 10 µM.
On to `O=C1Nc2ccccc2C1=CNCCCNc1ccnc2cc(Cl)ccc12`, for which the 50% inhibitory concentration (IC50) was greater than 50 µM at Falcipain 2 and 0.42 µM in the experiment on Plasmodium falciparum.
Consider `CC(C)CCNC(=O)[C@H](Cc1ccccc1)NC=C1C(=O)Nc2ccc(Cl)cc21`, for which the IC50 at Falcipain 2 is 43.3 µM; in experiment [1], greater than 50 µM; in the experiment with Plasmodium falciparum, greater than 50 µM.
Consider `CC(C)CCNC(=O)[C@H](CC(C)C)NC=C1C(=O)Nc2ccc(Cl)cc21`, for which the concentration for half-maximal inhibition (IC50) at Falcipain 2 was 44.1 µM; in experiment [1] it was greater than 50 µM; with Plasmodium falciparum it was 18.7 µM.
